By Ki is commonly meant the dissociation constant of the complex between target and ligand, obtained from inhibition or displacement. The term EC50 denotes the midpoint of the concentration-response curve. The term microsomal CLint denotes a measure of how fast metabolising enzymes remove a compound, apart from limits set by blood flow. Read a high microsomal CLint as rapid turnover.

The source made the active and inactive calls. The calls are words filed in the database; no cut-off is given here.

In series [1] the target is T1, Cannabinoid receptor 1 (Homo sapiens, UniProt P21554). Kind of series: biochemical. The class given is cell-based, HEK293.
T1 sequence (P21554 whole entry): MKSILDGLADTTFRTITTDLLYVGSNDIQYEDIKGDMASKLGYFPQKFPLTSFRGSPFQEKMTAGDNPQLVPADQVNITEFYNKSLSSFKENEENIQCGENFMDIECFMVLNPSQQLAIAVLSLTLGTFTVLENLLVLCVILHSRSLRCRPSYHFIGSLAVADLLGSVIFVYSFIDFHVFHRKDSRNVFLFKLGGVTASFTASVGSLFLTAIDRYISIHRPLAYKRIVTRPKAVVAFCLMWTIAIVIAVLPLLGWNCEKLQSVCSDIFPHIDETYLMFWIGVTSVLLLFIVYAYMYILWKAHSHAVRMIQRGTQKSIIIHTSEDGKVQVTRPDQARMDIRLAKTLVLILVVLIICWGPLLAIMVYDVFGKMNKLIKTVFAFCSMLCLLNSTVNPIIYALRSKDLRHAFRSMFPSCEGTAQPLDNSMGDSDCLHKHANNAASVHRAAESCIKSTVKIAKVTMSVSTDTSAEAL
In series [2] the target is T1, Cannabinoid receptor 1. The series is described as follows: Activity at human CB1R expressed in HEK293 cells assessed as intracellular cAMP level. The class given is functional, cell-based. A general note: Changes in cAMP serve as a functional read-out for many G protein-coupled receptors.
Series [3] in a line: Clearance in human liver microsomes. The series is classed as ADME, Microsome. As to conditions: liver microsomes. The method in brief: (§1)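 Test compound at 2 µM incubated with liver microsomes (0.5 mg protein/mL) in 50 mM potassium phosphate pH 7.4 at 37 °C. Reaction started with an NADPH-generating system (glucose-6-phosphate 3.2 mM, NADP 2.6 mM, MgCl2 6.5 mM). Six samples over 30 min, quenched in methanol with internal standard, then LC-MS/MS for substrate depletion. CLint taken from the first-order decay, normalized to protein.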
(Liver microsomes are vesicles of endoplasmic reticulum, rich in cytochrome P450 enzymes.)

Series [4] in a line: Clearance in rat liver microsomes. To be noted: liver microsomes. The class given is ADME, Microsome. The method in brief: as §1
The test system of series [5] is Mus musculus. The series is described as follows: Reversal of CP-55940-induced hypothermia in po dosed NMRI mouse assessed as rectal temperature. To be noted: read-out: ID50 (the source's name). The class given is functional. The method in brief: (§2)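 Mice housed eight per group, eight per dose, habituated at least 2 h. Test compound in 0.3% Tween 80 (10 mL/kg) given 90 min before CP 55940 (0.3 mg/kg iv, same vehicle). Body temperature read 20 min before compound, just before CP 55940, and 20 min after it.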

Series [6] has as its system Mus musculus. Kind of series: Reversal of CP-55940-induced hypothermia in NMRI mouse assessed as rectal temperature at 30 mg/kg, ip. The series is classed as functional. The method in brief:
as §2

In series [7] the test system is Mus musculus. Kind of series: Reversal of CP-55940-induced hypothermia in NMRI mouse assessed as rectal temperature at 30 mg/kg, po. The series is classed as functional, organism-based. On the set-up: dose 30 mg/kg. The method in brief:
as §2

Series [8] deals with Rattus norvegicus. Kind of series: Reduction in body fat in po dosed diet-induced obesity Sprague-Dawley rat model. The class given is functional, organism-based. The gist of the method:
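Sprague-Dawley rats fed HFD from 3 weeks of age for 10 weeks; high responders (body weight exceeding chow controls by >2 SD) grouped n = 9. After 3 days gavage adaptation, daily oral dosing at 5:00 p.m. for 2 weeks in 7.5% gelatine/0.62% NaCl in water, 2 mL/kg. Fat and lean mass by MRI before and at end of treatment.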

In series [9] the target is Cannabinoid receptor 2 (Homo sapiens, UniProt P34972). The series is described as follows: Binding affinity to human CB2R.
Cannabinoid receptor 2, sequence (P34972 whole entry): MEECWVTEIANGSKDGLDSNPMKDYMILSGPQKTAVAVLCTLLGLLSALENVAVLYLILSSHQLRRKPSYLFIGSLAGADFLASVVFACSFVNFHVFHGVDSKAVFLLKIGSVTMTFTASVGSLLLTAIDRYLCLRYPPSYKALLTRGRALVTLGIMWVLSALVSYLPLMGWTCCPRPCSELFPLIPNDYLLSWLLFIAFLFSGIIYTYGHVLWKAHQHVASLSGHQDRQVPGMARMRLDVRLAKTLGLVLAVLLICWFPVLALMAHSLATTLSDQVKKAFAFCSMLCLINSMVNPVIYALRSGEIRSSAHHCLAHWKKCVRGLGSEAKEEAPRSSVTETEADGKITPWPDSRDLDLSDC

The compound `O=C(c1cc2c(cc1F)O[C@@](c1ccc(F)cc1)(c1ccc(Cl)cc1Cl)O2)N1CCOCC1` displayed a Ki in series [1] of 35 nM.
For `O=C(c1ccc2c(c1)OC(c1ccccc1)(c1ccccc1)O2)N1CCOCC1`, affinity in [1] was put at a Ki of 50 nM. Moreover, the EC50 in series [2] came to 784 nM.
In the case of `O=C(c1cc2c(cc1F)OC(c1ccc(F)cc1)(c1ccc(Cl)cc1Cl)O2)N1CCCCC1` (stereo unspecified), the intrinsic metabolic clearance (microsomal CLint) in series [3] worked out at 31 µL/min/mg; in series [4] it was 89 µL/min/mg. Besides, the Ki in [1] came to 4 nM. Moreover, in series [2], the EC50 amounted to 5 nM.
Turning to `O=C(c1cc2c(cc1F)OC(c1ccc(F)cc1F)(c1ccc(F)cc1F)O2)N1CCCCC1`, the values for the microsomal CLint in series [3] and in [4] were 34 µL/min/mg and 122 µL/min/mg, respectively. In series [1], the Ki was 1 nM. Moreover, the EC50 in series [2] stood at 2 nM.
For the compound `O=S(=O)(c1cc2c(cc1F)OC(c1ccc(F)cc1)(c1ccc(Cl)cc1Cl)O2)N1CCOCC1` (stereo unspecified), the microsomal CLint was found to be 20 µL/min/mg in [3] and 53 µL/min/mg in series [4]. Moreover, the ED50 in series [5] amounted to 16 mg/kg. The inhibitory constant (Ki) in series [1] amounted to 9 nM. In [2], the EC50 turned out to be 3 nM.
With `O=C(c1cc2c(cc1F)OC(c1ccccc1F)(c1ccc(Cl)cc1Cl)O2)N1CCOCC1` (stereo unspecified), the microsomal CLint in [3] was determined as 21 µL/min/mg; in series [4], 123 µL/min/mg. For the same compound, the ED50 in series [5] was 6 mg/kg. Moreover, in [1], affinity was put at a Ki of 4 nM. Besides, in [2], the EC50 turned out to be 2 nM.
For the compound `O=C(c1cc2c(cc1F)OC(c1ccc(F)cc1F)(c1ccc(F)cc1F)O2)N1CCOCC1`, the microsomal CLint in [3] is 96 µL/min/mg; in series [4] it was 30 µL/min/mg. Moreover, in [5], the ED50 was 8 mg/kg. This compound also returned a Ki in series [1] of 7 nM. The EC50 in series [2] turned out to be 4 nM.
As to `O=S(=O)(c1cc2c(cc1F)OC(c1ccc(F)cc1F)(c1ccc(F)cc1F)O2)N1CCC(F)(F)CC1`, the result in series [6] and in [7] was inactive. Moreover, the microsomal CLint in series [3] came out at 271 µL/min/mg; in series [4], 287 µL/min/mg. In series [1], this compound showed a Ki of 3 nM. For the same compound, the EC50 in series [2] is 3 nM.
Consider `O=C(CC(c1ccccc1)c1ccccc1)N1CC=C(c2ccc(Cl)cc2)CC1`, for which, in series [1], the affinity corresponds to a Ki of 1500 nM. This lies in the single-digit micromolar range.
With `O=C(c1cc2c(cc1F)OC(c1ccccc1)(c1ccccc1)O2)N1CCOCC1`, the microsomal CLint in series [3] stood at 33 µL/min/mg; in series [4], 272 µL/min/mg. Besides, the affinity in series [1] corresponds to a Ki of 15 nM. Further, in series [2], the EC50 was 26 nM.
With `O=C(c1cc2c(cc1F)OC(c1ccccc1)(c1ccccc1)O2)N1CCCCC1`, the microsomal CLint in series [3] is 50 µL/min/mg; in series [4], 486 µL/min/mg. The Ki in [1] turned out to be 11 nM. For the same compound, the EC50 in [2] was 1.2 nM.
Turning to `O=S(=O)(c1cc2c(cc1F)OC(c1ccc(F)cc1F)(c1ccc(F)cc1F)O2)N1CCOCC1`, the result in series [6] and in series [7] was inactive. Also, the figures for the microsomal CLint in series [3] and in series [4] were 102 µL/min/mg and 149 µL/min/mg, respectively. For the same compound, the Ki in series [1] stood at 25 nM. The EC50 in [2] amounted to 11 nM.
`N#Cc1cc2c(cc1C(=O)N1CCOCC1)OC(c1ccccc1)(c1ccccc1)O2` returned a Ki in [1] of 277 nM.
Same read-out and setting: then `O=C(c1cc2c(cn1)OC(c1ccccc1)(c1ccccc1)O2)N1CCCCC1`, with 13 nM; and `O=C(c1cc2c(cc1F)OC(c1ccc(F)cc1)(c1ccc(F)cc1)O2)N1CCOCC1`, with 18 nM.
In the case of `Cc1c(C(=O)NN2CCCCC2)nn(-c2ccc(Cl)cc2Cl)c1-c1ccc(Cl)cc1`, the outcome in series [8] was Active.
Compound `Fc1ccc(C2(c3ccc(F)cc3)Oc3cc(F)c(CN4CCOCC4)cc3O2)cc1` showed a Ki in series [1] greater than 1000 nM.
Take `O=C(c1cc2c(cc1F)OC(c1ccc(F)cc1)(c1ccc(F)cc1)O2)N1CCCCC1`: the figures for the microsomal CLint in [3] and in series [4] were 48 µL/min/mg and 81 µL/min/mg, respectively. Also, the Ki in series [1] amounted to 7 nM. Further, the EC50 in series [2] worked out at 72 nM.
Regarding `O=C(c1cc2c(cc1Cl)OC(c1ccccc1)(c1ccccc1)O2)N1CCOCC1`, the microsomal CLint was 44 µL/min/mg in series [3] and 388 µL/min/mg in series [4]. This compound displayed a Ki in [1] of 216 nM.
As to `O=S(=O)(c1ccc2c(c1)OC(c1ccccc1)(c1ccccc1)O2)N1CC=C(c2ccc(F)cc2)CC1`, the outcome in [6] was inactive. In addition, the Ki in series [1] was 13 nM; in series [9], greater than 10000 nM.
Take `O=C(c1cc2c(cc1F)OC(c1ccc(F)cc1F)(c1ccc(F)cc1F)O2)N1CCC(F)(F)CC1`: the microsomal CLint in [3] worked out at 17 µL/min/mg; in series [4], 5 µL/min/mg. In addition, the affinity in series [1], expressed as Ki, was 6 nM. Further, in series [2], the EC50 came out at 2 nM.
With `CCCCCn1cc(C(=O)c2ccc3ccccc3c2)c2ccc(S(C)(=O)=O)cc21`, affinity in series [1] was put at a Ki of 110 nM. That is a sub-micromolar value.
On to `O=S(=O)(c1ccc2c(c1)OC(c1ccccc1)(c1ccccc1)O2)N1CCCCC1`, for which the result in [6] was inactive. Besides, the microsomal CLint came out at 137 µL/min/mg in [3] and 549 µL/min/mg in [4]. The same compound registered a Ki in series [1] of 38 nM.
With `O=C(c1ccc2c(c1)OC(c1ccc(F)cc1)(c1ccc(Cl)cc1Cl)O2)N1CCOCC1` (stereo unspecified), the figures for the microsomal CLint in series [3] and in series [4] were 19 µL/min/mg and 4 µL/min/mg, respectively. The Ki in [1] is 30 nM. Besides, the EC50 in series [2] was 156 nM.
Turning to `O=C(c1cc2c(cc1F)OC(c1ccc(F)cc1)(c1ccc(Cl)cc1Cl)O2)N1CCOCC1` (stereo unspecified), the intrinsic clearance (microsomal CLint) was found to be 10 µL/min/mg in series [3] and 22 µL/min/mg in [4]. Besides, in [5], the ED50 was determined as 5 mg/kg. In addition, affinity in series [1] was put at a Ki of 4 nM. Further, the EC50 in series [2] stood at 11 nM.
`O=C(c1cc2c(cc1Br)OC(c1ccccc1)(c1ccccc1)O2)N1CCOCC1` showed an inhibition constant (Ki) in series [1] of 873 nM. This lies in the sub-micromolar range.
Take `O=C(c1ccc2c(c1)OC(c1ccccc1)(c1ccccc1)O2)N1CCCCC1`: the result in [6] was inactive. Besides, the intrinsic metabolic clearance (microsomal CLint) in series [3] stood at 53 µL/min/mg; in series [4], 673 µL/min/mg. The affinity in [1] corresponds to a Ki of 28 nM.
Take `COc1ccc(C2(c3ccc(Cl)cc3Cl)Oc3cc(F)c(C(=O)N4CCCCC4)cc3O2)cc1` (stereo unspecified): the microsomal CLint in series [3] came to 34 µL/min/mg; in series [4] it was 88 µL/min/mg. Also, in [5], the ED50 is 8 mg/kg. Also, the Ki in series [1] turned out to be 2 nM. Also, in series [2], the EC50 came to 5 nM.
Take `Cc1cc2c(cc1C(=O)N1CCOCC1)OC(c1ccccc1)(c1ccccc1)O2`: the affinity in series [1], expressed as Ki, was 509 nM.
